Reference: ChEMBL document CHEMBL4665634, “Inhibiting Aβ toxicity in Alzheimer's disease by a pyridine amine derivative” (Eur J Med Chem, 2019)
The source made the active and inactive calls. The calls are words filed in the database; no cut-off is given here.

Key:
[1] = target: T1, Amyloid-beta precursor protein (Homo sapiens, UniProt P05067); test: Inhibition of amyloid beta (1 to 42)-induced paralysis in transgenic Caenorhabditis elegans GMC101 expressing human amyloid beta (1 to 42) assessed as paralyzed worms at 100 uM measured after 92 hrs by microscopic analysis relative to control; set-up: scale not given: the % may be the effect or the level left
T1 sequence (P05067 whole entry): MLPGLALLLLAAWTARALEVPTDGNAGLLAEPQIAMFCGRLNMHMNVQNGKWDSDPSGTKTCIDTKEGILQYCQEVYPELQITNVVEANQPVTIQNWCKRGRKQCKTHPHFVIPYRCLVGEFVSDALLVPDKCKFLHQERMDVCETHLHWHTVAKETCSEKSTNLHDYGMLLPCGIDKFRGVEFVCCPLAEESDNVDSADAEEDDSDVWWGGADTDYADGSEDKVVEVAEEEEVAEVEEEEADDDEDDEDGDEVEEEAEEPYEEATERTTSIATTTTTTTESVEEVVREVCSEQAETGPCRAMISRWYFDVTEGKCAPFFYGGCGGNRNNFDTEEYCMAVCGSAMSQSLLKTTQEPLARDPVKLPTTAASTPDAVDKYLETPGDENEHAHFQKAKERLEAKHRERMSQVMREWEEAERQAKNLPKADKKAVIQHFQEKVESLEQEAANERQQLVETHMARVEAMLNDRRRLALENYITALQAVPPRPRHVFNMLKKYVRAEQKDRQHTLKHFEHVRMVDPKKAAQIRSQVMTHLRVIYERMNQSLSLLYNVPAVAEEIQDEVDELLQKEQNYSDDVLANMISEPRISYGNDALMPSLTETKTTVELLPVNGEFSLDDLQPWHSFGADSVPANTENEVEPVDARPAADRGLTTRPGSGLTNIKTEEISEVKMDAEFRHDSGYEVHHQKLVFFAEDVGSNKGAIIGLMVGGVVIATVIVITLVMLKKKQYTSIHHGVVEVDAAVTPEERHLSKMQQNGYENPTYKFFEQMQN

[2] = test system: Caenorhabditis elegans; test: Reduction in 12 kDa amyloid beta species expression in Caenorhabditis elegans CL4176 at 50 uM after 48 hrs by Western blot analysis; format: functional
Method in brief: (§1)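 CL4176 raised on plates with compound (50 µM) at 15 °C to L3, then kept at 25 °C for 2 days. Worms sonicated in 0.1 M phosphate buffer, 16 µg protein run on 12% SDS-PAGE and blotted to PVDF. Probed with 6E10 (1:1000) and HRP anti-mouse secondary, with β-actin as the loading control.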

[3] = Inhibition of Zn2+ induced amyloid beta (1 to 40) aggregation assessed as reduction in fluorescence intensity at 20 uM preincubated for 5 mins in presence of ZnCl2 followed by compound addition addition and incubated for 24 hrs by Thioflavin T based fluorometric assay
Method in brief: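 Aβ40 (20 µM) preincubated with CuCl2 or ZnCl2 (20 µM) for 5 min at room temperature. Compound (20 µM) added, incubated 37 °C for 24 h. ThT (5 µM) added, fluorescence read at ex 450/em 485 nm. Mean ± S.D. of at least three independent experiments.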

[4] = test system: Caenorhabditis elegans; test: Induction of HSP expression in Caenorhabditis elegans; format: functional
[5] = test system: Caenorhabditis elegans; test: Reduction in 16 kDa amyloid beta species expression in Caenorhabditis elegans CL4176 at 50 uM after 48 hrs by Western blot analysis; format: functional; method in brief: as §1
[6] = Disaggregation of Zn2+ induced fibrils of amyloid beta (1 to 40) assessed as appearance of small soluble fragments at 0.1 to 100 uM incubated for 24 hrs uranyl acetate staining-based by TEM analysis; details: dose microM 0.1-100, time 24.0 hrs
[7] = test system: Caenorhabditis elegans; test: Upregulation of hsf-1 mRNA expression in Caenorhabditis elegans CL4176 at 50 uM by qRT-PCR analysis relative to control; format: functional
Method in brief: (§2)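 CL4176 worms treated with compound at 25 °C for 48 h (50, 100 µM for amy-1). RNA extracted with Trizol, cDNA made, EvaGreen qRT-PCR run for 40 cycles (95 °C 5 s, 60 °C 5 s). Normalized to ama-1 by the 2^−ΔΔCt method. Three independent preparations, samples in triplicate.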

[8] = test system: Caenorhabditis elegans; test: Effect on ace-1 mRNA expression in Caenorhabditis elegans CL4176; format: functional
[9] = target: T1, Amyloid-beta precursor protein; test: Inhibition of amyloid beta (1 to 42)-induced paralysis in transgenic Caenorhabditis elegans CL4176 expressing human amyloid beta (1 to 42) assessed as paralyzed worms at 200 uM treated for 49 hrs at 25 degreeC by microscopic analysis (reference value: 87 %); set-up: scale not given: the % may be the effect or the level left
[10] = Inhibition of Zn2+ induced amyloid beta (1 to 40) aggregation assessed as appearance of granule like species at 0.1 to 100 uM incubated for 24 hrs uranyl acetate staining-based by TEM analysis; details: dose microM 0.1-100, time 24.0 hrs
[11] = target: T1, Amyloid-beta precursor protein; test: Inhibition of amyloid beta (1 to 42)-induced paralysis in transgenic Caenorhabditis elegans GMC101 expressing human amyloid beta (1 to 42) assessed as paralyzed worms at 200 uM measured after 92 hrs by microscopic analysis relative to control; set-up: scale not given: the % may be the effect or the level left
[12] = test system: Mus musculus; test: Cognitive enhancing effect in APP/PS1 double mutant-transgenic C57BL/6 mouse model assessed as time spent on target quadrant at 1 mg/kg, iv measured on day 6 by Morris water maze test (reference value: 11.77 +/- 5.28 sec); format: functional; details: time 6 day
[13] = test system: Caenorhabditis elegans; test: Effect on skn-1 mRNA expression in Caenorhabditis elegans CL4176 at 50 uM by qRT-PCR analysis; format: functional
Method in brief: (§3)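 CL4176 qRT-PCR of skn-1 or sod-3. RNA extracted with Trizol, EvaGreen qRT-PCR run for 40 cycles (95 °C 5 s, 60 °C 5 s). Normalized to ama-1 by the 2^−ΔΔCt method. Three independent RNA/cDNA preparations, run in triplicate.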

[14] = target: T1, Amyloid-beta precursor protein; test: Inhibition of amyloid beta (1 to 42)-induced paralysis in transgenic Caenorhabditis elegans CL4176 expressing human amyloid beta (1 to 42) assessed as paralyzed worms at 50 uM treated for 49 hrs at 25 degreeC by microscopic analysis (reference value: 87 %); set-up: scale not given: the % may be the effect or the level left
[15] = test system: Mus musculus; test: Cognitive enhancing effect in APP/PS1 double mutant-transgenic C57BL/6 mouse model assessed as effect on escape latency time at 1 mg/kg, iv measured on day 5 by Morris water maze test (reference value: 50.08 +/- 17.95 sec); format: functional; details: time 5 day
[16] = test system: Caenorhabditis elegans; test: Effect on sod-3 mRNA expression in Caenorhabditis elegans CL4176 at 50 uM by qRT-PCR analysis; format: functional; method in brief: as §3
[17] = test system: Caenorhabditis elegans; test: Reduction in less than 55 kDa amyloid beta species expression in Caenorhabditis elegans CL4176 at 50 uM after 48 hrs by Western blot analysis; format: functional; method in brief: as §1
[18] = test system: Caenorhabditis elegans; test: Antioxidant activity in Caenorhabditis elegans CL4176 assessed as effect on juglone-induced ROS level by measuring relative fluorescence intensity at 100 uM and 15 to 25 degreeC after 48 hrs by H2DCF-DA probe based fluorescence assay ( Rvb = 74.23 %); format: functional
[19] = target: T1, Amyloid-beta precursor protein; test: Inhibition of amyloid beta (1 to 42)-induced paralysis in transgenic Caenorhabditis elegans GMC101 expressing human amyloid beta (1 to 42) assessed as paralyzed worms at 50 uM measured after 92 hrs by microscopic analysis relative to control; set-up: scale not given: the % may be the effect or the level left
[20] = test system: Caenorhabditis elegans; test: Upregulation of hsp-60 mRNA expression in Caenorhabditis elegans CL4176 at 50 uM by qRT-PCR analysis relative to control; format: functional; method in brief: as §2
[21] = Inhibition of Cu2+ induced amyloid beta (1 to 40) aggregation assessed as appearance of granule like species at 0.1 to 100 uM incubated for 24 hrs uranyl acetate staining-based by TEM analysis; details: dose microM 0.1-100, time 24.0 hrs
[22] = test system: Caenorhabditis elegans; test: Antioxidant activity in Caenorhabditis elegans CL4176 assessed as effect on juglone-induced ROS level by measuring relative fluorescence intensity at 50 uM and 15 to 25 degreeC after 48 hrs by H2DCF-DA probe based fluorescence assay ( Rvb = 74.23 %); format: functional
[23] = Solubility of the compound in water; format: physicochemical

SMILES: Oc1cc(CN(Cc2ccccn2)Cc2ccccn2)cc(C[P+](c2ccccc2)(c2ccccc2)c2ccccc2)c1.[Br-]
- Activity [1]: 66%
- Activity [2]: Active
- inhibition [3]: Active
- Activity [4]: Active
- Activity [5]: Active
- Activity [6]: Active
- fold change (FC) [7]: 1.55
- Activity [8]: inactive
- Activity [9]: 35%
- inhibition [10]: Active
- Activity [11]: 35%
- Time [12]: 17.2 s
- Activity [13]: inactive
- Activity [14]: 74%
- Time [15]: 34.25 s
- Activity [16]: inactive
- Activity [17]: Active
- Activity [18]: 28.14%
- Activity [19]: 74%
- fold change (FC) [20]: 1.59
- inhibition [21]: Active
- Activity [22]: 48.97%
- solubility [23]: Insoluble
